Reference: ChEMBL document CHEMBL1122112, “Imidodisulfamides. 1. A novel class of antagonists of slow-reacting substance of anaphylaxis” (1982)

Experiments:
Format in all cases: functional
Cavia porcellus [1] = species on record: Cavia porcellus; assay: Percent inhibition of slow reacting substance of anaphylaxis (SRS-A) induced contractions of isolated guinea pig ileum at 10 uM concentration.
Outline: (§1)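 Ileum segments proximal to Peyer's patch from male albino Hartley guinea pigs (400-600 g), in modified Tyrode's at 37.5 °C gassed with 95% O2-5% CO2. Isometric contractions recorded. Partially purified guinea pig SRS-A applied at a level giving 60-80% of maximal contraction until responses are reproducible, then reapplied after incubation with compound. Controls receive vehicle. Inhibition is the mean % change in treated tissue minus the mean % change in controls. FPL-55712 serves as reference.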

Cavia porcellus [2] = species on record: Cavia porcellus; assay: Percent inhibition of slow reacting substance of anaphylaxis (SRS-A) induced contractions of isolated guinea pig ileum at 50 uM concentration.; outline: as §1
Cavia porcellus [3] = species on record: Cavia porcellus; assay: Percent inhibition of slow reacting substance of anaphylaxis (SRS-A) induced contractions of isolated guinea pig ileum at 5 uM concentration.; outline: as §1
Cavia porcellus [4] = species on record: Cavia porcellus; assay: Percent inhibition of slow reacting substance of anaphylaxis (SRS-A) induced contractions of isolated guinea pig ileum at 20 uM concentration.; outline: as §1

| Compound | inhibition at 50 µM (Cavia porcellus [2]) | also measured |
| --- | --- | --- |
| O=S(=O)(NCc1ccccc1)NS(=O)(=O)NCc1ccccc1 |  | inhibition at 10 µM (Cavia porcellus [1]): 0.2% |
| COc1ccccc1CCNS(=O)(=O)NS(=O)(=O)NCCc1ccccc1OC | 0.2% |  |
| O=S(=O)(Nc1ccc(Br)cc1)NS(=O)(=O)Nc1ccc(Br)cc1 | 47% |  |
| CCCCc1ccc(NS(=O)(=O)NS(=O)(=O)Nc2ccc(CCCC)cc2)cc1 |  | inhibition at 5 µM (Cavia porcellus [3]): 5% |
| O=S(=O)(Nc1cccc(Cl)c1)NS(=O)(=O)Nc1cccc(Cl)c1 | 16% |  |
| O=S(=O)(NCCCCc1ccccc1)NS(=O)(=O)NCCCCc1ccccc1 |  | inhibition at 10 µM (Cavia porcellus [1]): 40% |
| O=S(=O)(Nc1cccc(F)c1)NS(=O)(=O)Nc1cccc(F)c1 | 10% |  |
| O=[N+]([O-])c1ccc(CCNS(=O)(=O)NS(=O)(=O)NCCc2ccc([N+](=O)[O-])cc2)cc1 | 19% |  |
| O=S(=O)(Nc1cccc(C(F)(F)F)c1)NS(=O)(=O)Nc1cccc(C(F)(F)F)c1 | 34% |  |
| O=S(=O)(NCCCCc1ccc(Cl)cc1)NS(=O)(=O)NCCCCc1ccc(Cl)cc1 |  | inhibition at 10 µM (Cavia porcellus [1]): 22% |
| O=S(=O)(NCCc1cccc(C(F)(F)F)c1)NS(=O)(=O)NCCc1cccc(C(F)(F)F)c1 | 32% |  |
| O=S(=O)(Nc1ccc(F)cc1)NS(=O)(=O)Nc1ccc(F)cc1 | 1% |  |
| O=S(=O)(NCCc1cccc(Cl)c1)NS(=O)(=O)NCCc1cccc(Cl)c1 | 16% |  |
| COc1cccc(CCNS(=O)(=O)NS(=O)(=O)NCCc2cccc(OC)c2)c1 | 9% |  |
| O=S(=O)(NCCc1ccc(Br)cc1)NS(=O)(=O)NCCc1ccc(Br)cc1 | 72% |  |
| O=S(=O)(NCCCCCc1ccccc1)NS(=O)(=O)NCCCCCc1ccccc1 |  | inhibition at 10 µM (Cavia porcellus [1]): 8% |
| O=S(=O)(NCCCc1ccccc1)NS(=O)(=O)NCCCc1ccccc1 |  | inhibition at 20 µM (Cavia porcellus [4]): 15% |
| O=S(=O)(NCCc1ccccc1)NS(=O)(=O)NCCc1ccccc1 |  | inhibition at 20 µM (Cavia porcellus [4]): 7% |

| Compound | inhibition at 50 µM (Cavia porcellus [2]) | also measured |
| --- | --- | --- |
| Cc1cccc(NS(=O)(=O)NS(=O)(=O)Nc2cccc(C)c2)c1 | 13% |  |
| CSc1cccc(NS(=O)(=O)NS(=O)(=O)Nc2cccc(SC)c2)c1 | 12% |  |
| O=S(=O)(NCCc1ccc(Cl)c(Cl)c1)NS(=O)(=O)NCCc1ccc(Cl)c(Cl)c1 |  | inhibition at 10 µM (Cavia porcellus [1]): 43% |
| Cc1ccc(CCNS(=O)(=O)NS(=O)(=O)NCCc2ccc(C)cc2)cc1 | 1% |  |
| O=S(=O)(NCCc1ccc(O)cc1)NS(=O)(=O)NCCc1ccc(O)cc1 | 7% |  |
| O=S(=O)(Nc1cccc(Br)c1)NS(=O)(=O)Nc1cccc(Br)c1 | 38% |  |
| N#Cc1ccc(NS(=O)(=O)NS(=O)(=O)Nc2ccc(C#N)cc2)cc1 | -8% |  |
| CCOC(=O)c1ccc(NS(=O)(=O)NS(=O)(=O)Nc2ccc(C(=O)OCC)cc2)cc1 |  | inhibition at 5 µM (Cavia porcellus [3]): -5% |
| O=S(=O)(NCCc1cccc(SC(F)(F)F)c1)NS(=O)(=O)NCCc1cccc(SC(F)(F)F)c1 |  | inhibition at 5 µM (Cavia porcellus [3]): -6% |
| CC(=O)c1ccc(NS(=O)(=O)NS(=O)(=O)Nc2ccc(C(C)=O)cc2)cc1 | -11% |  |
| O=S(=O)(Nc1ccc(C(F)(F)F)cc1)NS(=O)(=O)Nc1ccc(C(F)(F)F)cc1 | 86% | inhibition at 10 µM (Cavia porcellus [1]): 24% |
| O=S(=O)(Nc1ccccc1)NS(=O)(=O)Nc1ccccc1 |  | inhibition at 20 µM (Cavia porcellus [4]): 6% |
| COc1ccc(CCNS(=O)(=O)NS(=O)(=O)NCCc2ccc(OC)cc2)cc1 | 18% |  |
| O=S(=O)(NCCc1ccc(Cl)cc1)NS(=O)(=O)NCCc1ccc(Cl)cc1 |  | inhibition at 20 µM (Cavia porcellus [4]): 62% |
| O=S(=O)(Nc1ccc(Cl)cc1)NS(=O)(=O)Nc1ccc(Cl)cc1 | -2% |  |
| O=S(=O)(NCCCCCCc1ccccc1)NS(=O)(=O)NCCCCCCc1ccccc1 |  | inhibition at 10 µM (Cavia porcellus [1]): 15% |
| O=S(=O)(NCCc1ccccc1Cl)NS(=O)(=O)NCCc1ccccc1Cl |  | inhibition at 10 µM (Cavia porcellus [1]): 8% |
